Active and inactive are the calls of the source. The calls are words filed in the database; no cut-off is given here.
Columns and labels:
Escherichia coli B = assay: Competitive inhibition of Escherichia coli B H2-pteroate synthetase assessed as decrease in H2-pteroate formation using [7-14C]-PABA as substrate treated with enzyme for 10 mins prior to substrate challenge for 40 mins by radioassay method
Procedure, shortened: (§1)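 Cell-free extract of E. coli B (400-600 ug protein) was preincubated 10 min at 37 °C with 0.5 umol ATP, 2 umol MgCl2, 0.5 mg ascorbate, 0.1 mmol Tris-HCl pH 8.0 and 20 nmol 2-amino-4-hydroxy-6-hydroxymethyl-7,8-dihydropteridine in 0.45 ml. [7-14C]-PABA was then added and incubation ran 40 min. The reaction was stopped with citric acid phosphate buffer pH 3.8, free PABA was ether-extracted, and aqueous radioactivity was counted.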

[1] = Dissociation constant, pKa of the compound; format: physicochemical
Escherichia coli = assay: Antibacterial activity against Escherichia coli 273 assessed as growth inhibition at 1 mM after 22 hrs; format: functional, organism-based
Procedure, shortened: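 PABA-requiring E. coli 273 was grown across a range of PABA concentrations with compound at 1 mM, and growth was read after 22 h of incubation.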

[2] = Competitive inhibition of Escherichia coli B H2-pteroate synthetase assessed as decrease in H2-pteroate formation using [7-14C]-PABA as substrate treated with enzyme for 10 mins prior to substrate challenge for 40 mins by Dixon plot analysis; procedure, shortened: as §1

Inhibition index (Escherichia coli B)	Structure (SMILES)	also measured
480	Nc1ccc(C(=O)CC(C(=O)O)c2ccccc2)cc1 (stereo in doubt; 25)	
800	Nc1ccc(C(=O)c2ccccc2)cc1	pKa [1]: 2.24
53	NC(=O)c1ccc(N)cc1	
40	Nc1ccc(C(=O)CC(C(=O)O)c2ccccc2)cc1 (stereo in doubt; 26)	
400	CN(C)C(=O)c1ccc(N)cc1	
600	CCOC(=O)c1ccc(N)cc1 [BENZOCAINE]	pKa [1]: 2.5
55	Nc1ccc(C(=O)CCC(=O)O)cc1	growth inhibition (GI) (Escherichia coli): inactive; Ki [2]: 130 µM
600	Nc1ccc(C(=O)Nc2ccccc2)cc1	
	Cc1ccc(N)cc1	pKa [1]: 5.1
460	CCOC(=O)CCC(=O)c1ccc(N)cc1	
	Nc1ccc(CC(=O)O)cc1	pKa [1]: 3.6
260	Nc1ccc(C(=O)NCC(=O)O)cc1	
250	Nc1ccc(C(=O)N[C@H](CCC(=O)O)C(=O)O)cc1	
600	CCOC(=O)CC[C@H](NC(=O)c1ccc(N)cc1)C(=O)OCC	
74	Nc1ccc(C(=O)CC(C(=O)O)c2ccccc2)cc1 (racemic) [listing 1 of 2 here]	growth inhibition (GI) (Escherichia coli): inactive
800	Nc1ccc(C(=O)NCCc2ccccc2)cc1	
105	CCOC(=O)CC(=O)c1ccc(N)cc1	
450	COC(=O)c1ccc(N)cc1	pKa [1]: 2.46
550	COC(=O)CNC(=O)c1ccc(N)cc1	
	Nc1ccc(C(=O)CC(C(=O)O)c2ccccc2)cc1 (racemic) [listing 2 of 2 here]	Ki [2]: 150 µM
700	Nc1ccc(C(=O)NCCCC(=O)O)cc1	
76	Nc1ccc(C(=O)N[C@@H](CCC(=O)O)C(=O)O)cc1	Ki [2]: 170 µM

Structure (SMILES)	Inhibition index (Escherichia coli B)	also measured
CC(=O)c1ccc(N)cc1	210	pKa [1]: 2.5
CCC(=O)c1ccc(N)cc1	180	
CNC(=O)c1ccc(N)cc1	120	

Source: ChEMBL document CHEMBL3272340, “P-Aminobenzoic acid derivatives as inhibitors of the cell-free H2-pteroate synthesizing system of Escherichia coli” (J Med Chem, 1977)
